The source made the active and inactive calls. The calls are words filed in the database; no cut-off is given here.
Experiments:
[1] = tested on: Cortex; assay: Induction of 40-Hz shock-stimulated Sprague-Dawley rat cortical activity assessed as increase in slope of rising phase at 0.2 uM after 15 mins by voltage-sensitive dye imaging method; assay type: functional
Procedure, shortened: (§1)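 Rat barrel-cortex slices (300–450 μm) came from Sprague–Dawley rats of either sex, P10–18. Slices recovered at 35°C for ≥30 min, then were held in oxygenated ACSF (pH 7.4) at 32°C. Staining used RH 414 or di-4-ANEPPS (0.025 mg/ml). White matter was stimulated at 10 Hz or 40 Hz. Modafinil was applied for 15 min. Optical response was taken as fractional fluorescence ΔF/F.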

[2] = tested on: Thalamocortex; assay: Induction of 10-Hz shock-stimulated C57BL/6 mouse thalamocortical activity assessed as increase in peak amplitude at 0.2 uM after 15 mins by voltage-sensitive dye imaging method; assay type: functional, Brain
Procedure, shortened: (§2)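 Thalamocortical slices (350–400) came from C57BL/6 mice of either sex, P7–20, anesthetized with pentobarbital 120 mg/kg i.p. Slices recovered at 35°C for ≥30 min, then sat in oxygenated ACSF (pH 7.4) at 32°C. They were stained with RH 414 or di-4-ANEPPS (0.025 mg/ml). White matter received 10-Hz and/or 40-Hz electrical stimulation. Modafinil was bath-perfused and read at 15 min. Signal was ΔF/F.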

[3] = tested on: Thalamocortex; assay: Effect on paired-pulse ventrobasal stimulation induced excitatory postsynaptic current in 40-Hz shock-stimulated C57BL/6 mouse thalamocortical slices; assay type: functional, tissue-based; conditions: Brain
[4] = tested on: Cortex; assay: Induction of 40-Hz shock-stimulated Sprague-Dawley rat cortical activity assessed as increase in peak amplitude at 0.2 uM after 15 mins by voltage-sensitive dye imaging method; assay type: functional; procedure, shortened: as §1
[5] = tested on: Cortex; assay: Induction of 40-Hz shock-stimulated Sprague-Dawley rat cortical activity assessed as increase in peak amplitude at 100 uM after 15 mins by voltage-sensitive dye imaging method; assay type: functional; procedure, shortened: as §1
[6] = tested on: Thalamocortex; assay: Induction of 10-Hz shock-stimulated C57BL/6 mouse thalamocortical activity assessed as increase in slope of rising phase after 15 mins by voltage-sensitive dye imaging method; assay type: functional, Brain; procedure, shortened: as §2
[7] = tested on: Thalamocortex; assay: Induction of 40-Hz shock-stimulated C57BL/6 mouse thalamocortical activity assessed as increase in slope of rising phase after 15 mins by voltage-sensitive dye imaging method; assay type: functional, Brain; procedure, shortened: as §2
[8] = tested on: Cortex; assay: Induction of 10-Hz shock-stimulated Sprague-Dawley rat cortical activity assessed as increase in slope of rising phase at 0.2 uM after 15 mins by voltage-sensitive dye imaging method; assay type: functional; procedure, shortened: as §1
[9] = tested on: Thalamocortex; assay: Effect on C57BL/6 mouse thalamocortical activity in presence of PKA inhibitor KT5720 by voltage-sensitive dye imaging method; assay type: functional; conditions: Brain
[10] = tested on: Thalamocortex; assay: Induction of 40-Hz shock-stimulated C57BL/6 mouse thalamocortical activity assessed as increase in peak amplitude at 0.2 uM after 15 mins by voltage-sensitive dye imaging method; assay type: functional, Brain; procedure, shortened: as §2
[11] = tested on: Thalamocortex; assay: Effect on C57BL/6 mouse thalamocortical activity in presence of CaMK2 inhibitor KN93 by voltage-sensitive dye imaging method; assay type: functional; conditions: Brain
[12] = tested on: Cortex; assay: Induction of 10-Hz shock-stimulated Sprague-Dawley rat cortical activity assessed as increase in peak amplitude at 100 uM after 15 mins by voltage-sensitive dye imaging method; assay type: functional; procedure, shortened: as §1
[13] = species on record: Rattus norvegicus; assay: Increase in electronic coupling in Sprague-Dawley rat cortical interneurons assessed as input conductance change at 50 uM by […]; assay type: functional
[14] = species on record: Rattus norvegicus; assay: Increase in electronic coupling of Long-Evans rat inferior olivary neurons at 150 uM by single-patch clamp method; assay type: functional
Procedure, shortened: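 Paired patch recording was done at 32°C in ACSF. Hyperpolarizing current was injected into one neuron of a pair. Coupling coefficient = coupled-cell response ÷ injected-cell response, averaged over 10–20 trials. Measured before and after 150 μM modafinil; n = 7 pairs.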

[15] = species on record: Rattus norvegicus; assay: Increase in electronic coupling of Long-Evans rat inferior olivary neurons in presence of CaMK2 inhibitor KN93 by single-patch clamp method; assay type: functional
[16] = tested on: Thalamocortex; assay: Induction of 40-Hz shock-stimulated C57BL/6 mouse thalamocortical activity assessed as increase in peak amplitude at 100 uM after 15 mins by voltage-sensitive dye imaging method; assay type: functional, Brain; procedure, shortened: as §2
[17] = tested on: Cortex; assay: Induction of 10-Hz shock-stimulated Sprague-Dawley rat cortical activity assessed as increase in slope of rising phase after 15 mins by voltage-sensitive dye imaging method; assay type: functional; procedure, shortened: as §1
[18] = tested on: Thalamocortex; assay: Effect on excitatory synaptic transmission in C57BL/6 mouse thalamocortical slices assessed as increase in input conductance in presence of GABAA, GABAB and NMDA blockers by single patch clamp recording; assay type: functional, Brain
[19] = species on record: Rattus norvegicus; assay: Reduction of input resistance in Long-Evans rat inferior olivary neurons at 150 uM relative to control by single-patch clamp method; assay type: functional
Procedure, shortened: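 Input resistance was probed with hyperpolarizing current pulses before and after local application of modafinil (100–150 μM).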

[20] = tested on: Cortex; assay: Induction of 40-Hz shock-stimulated Sprague-Dawley rat cortical activity assessed as increase in slope of rising phase after 15 mins by voltage-sensitive dye imaging method; assay type: functional; procedure, shortened: as §1
[21] = tested on: Cortex; assay: Induction of 10-Hz shock-stimulated Sprague-Dawley rat cortical activity assessed as increase in peak amplitude at 0.2 uM after 15 mins by voltage-sensitive dye imaging method; assay type: functional; procedure, shortened: as §1
[22] = tested on: Thalamocortex; assay: Induction of 40-Hz shock-stimulated C57BL/6 mouse thalamocortical activity assessed as increase in slope of rising phase at 0.2 uM after 15 mins by voltage-sensitive dye imaging method; assay type: functional, Brain; procedure, shortened: as §2
[23] = tested on: Thalamocortex; assay: Induction of 10-Hz shock-stimulated C57BL/6 mouse thalamocortical activity assessed as increase in peak amplitude at 100 uM after 15 mins by voltage-sensitive dye imaging method; assay type: functional, Brain; procedure, shortened: as §2
[24] = tested on: Thalamocortex; assay: Induction of 10-Hz shock-stimulated C57BL/6 mouse thalamocortical activity assessed as increase in slope of rising phase at 0.2 uM after 15 mins by voltage-sensitive dye imaging method; assay type: functional, Brain; procedure, shortened: as §2
[25] = Increase in electronic coupling in Sprague-Dawley rat cortical interneurons assessed as coupling coefficient at 100 uM by […]; assay type: functional
[26] = species on record: Rattus norvegicus; assay: Reversal of increase in electronic coupling in Sprague-Dawley rat cortical interneurons assessed as input conductance change at 50 uM in presence of gap junction inhibitor mefloquine by […]; assay type: functional

For `NC(=O)C[S+]([O-])C(c1ccccc1)c1ccccc1` (stereo unspecified) [MODAFINIL], which Activity [1] is on record?
The Activity was 35%.

And the Activity [2]?
Its Activity is 70%.

And the Activity [3]?
Its Activity is “inactive”.

And the Activity [4]?
Its Activity is 75%.

What about the Activity [5] of the same compound?
Its Activity is 75%.

What about the Activity [6] of the same compound?
Its Activity is 31%.

And the Activity [7]?
The Activity was 32%.

And the Activity [8]?
The Activity was 67%.

And the Activity [9]?
The Activity was “Active”.

And the Activity [10]?
Its Activity is 75%.

What about the Activity [11] of the same compound?
Its Activity is “inactive”.

And the Activity [12]?
The Activity was 65%.

What about the Activity [13] of the same compound?
The Activity was “Active”.

And the Activity [14]?
The Activity was “Active”.

What about the Activity [15] of the same compound?
Its Activity is “inactive”.

What about the Activity [16] of the same compound?
Its Activity is 75%.

And the Activity [17]?
The Activity was 31%.

What about the Activity [18] of the same compound?
Its Activity is 31%.

What about the Activity [19] of the same compound?
Its Activity is “Active”.

And the Activity [20]?
Its Activity is 32%.

And the Activity [21]?
Its Activity is 70%.

What about the Activity [22] of the same compound?
The Activity was 35%.

What about the Activity [23] of the same compound?
Its Activity is 65%.

And the Activity [24]?
Its Activity is 67%.

And the Activity [25]?
The Activity was 70%.

What about the Activity [26] of the same compound?
The Activity was “Active”.

Source: ChEMBL document CHEMBL1147042, “Modafinil enhances thalamocortical activity by increasing neuronal electrotonic coupling” (2007)
